Assay results as given in ChEMBL document CHEMBL1140884, “Oligodeoxyribonucleotide-based antagonists for Toll-like receptors 7 and 9” (2009).
The source made the active and inactive calls.

Tests used:
PBMC [1] = assay: Induction of TNFalpha secretion in human PBMC; assay type: functional, cell-based
Outline: (§1)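 Human PBMCs (5×10^6/mL; 1×10^6 per well) were cultured 24 h with TLR9 agonist 5 µg/mL or TLR7/8 agonist 100 µg/mL, alone or with antagonist at 1:4. Compounds were dissolved in PBS. Supernatant cytokines were measured by Luminex human 25-plex bead assay. One representative donor of six.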

PBMC [2] = assay: (§2) Induction of IP10 secretion in human PBMC; assay type: functional, cell-based; outline: as §1
PBMC [3] = assay: Induction of IL12 secretion in human PBMC; assay type: functional, cell-based; outline: as §1
PBMC [4] = assay: Induction of MIP1beta secretion in human PBMC; assay type: functional, cell-based; outline: as §1
PBMC [5] = assay: as §2; assay type: functional, cell-based; outline: as §1; remark: listed apart in the source
PBMC [6] = assay: Induction of IFN-gamma secretion in human PBMC; assay type: functional, cell-based; outline: as §1
[7] = biological target: T1, Toll-like receptor 9 (Homo sapiens) (UniProt Q9NR96); assay: Agonist activity at TLR9 in human PBMC assessed as NF-kappaB activation at 5 ug/mL; assay type: functional
T1 sequence (whole entry): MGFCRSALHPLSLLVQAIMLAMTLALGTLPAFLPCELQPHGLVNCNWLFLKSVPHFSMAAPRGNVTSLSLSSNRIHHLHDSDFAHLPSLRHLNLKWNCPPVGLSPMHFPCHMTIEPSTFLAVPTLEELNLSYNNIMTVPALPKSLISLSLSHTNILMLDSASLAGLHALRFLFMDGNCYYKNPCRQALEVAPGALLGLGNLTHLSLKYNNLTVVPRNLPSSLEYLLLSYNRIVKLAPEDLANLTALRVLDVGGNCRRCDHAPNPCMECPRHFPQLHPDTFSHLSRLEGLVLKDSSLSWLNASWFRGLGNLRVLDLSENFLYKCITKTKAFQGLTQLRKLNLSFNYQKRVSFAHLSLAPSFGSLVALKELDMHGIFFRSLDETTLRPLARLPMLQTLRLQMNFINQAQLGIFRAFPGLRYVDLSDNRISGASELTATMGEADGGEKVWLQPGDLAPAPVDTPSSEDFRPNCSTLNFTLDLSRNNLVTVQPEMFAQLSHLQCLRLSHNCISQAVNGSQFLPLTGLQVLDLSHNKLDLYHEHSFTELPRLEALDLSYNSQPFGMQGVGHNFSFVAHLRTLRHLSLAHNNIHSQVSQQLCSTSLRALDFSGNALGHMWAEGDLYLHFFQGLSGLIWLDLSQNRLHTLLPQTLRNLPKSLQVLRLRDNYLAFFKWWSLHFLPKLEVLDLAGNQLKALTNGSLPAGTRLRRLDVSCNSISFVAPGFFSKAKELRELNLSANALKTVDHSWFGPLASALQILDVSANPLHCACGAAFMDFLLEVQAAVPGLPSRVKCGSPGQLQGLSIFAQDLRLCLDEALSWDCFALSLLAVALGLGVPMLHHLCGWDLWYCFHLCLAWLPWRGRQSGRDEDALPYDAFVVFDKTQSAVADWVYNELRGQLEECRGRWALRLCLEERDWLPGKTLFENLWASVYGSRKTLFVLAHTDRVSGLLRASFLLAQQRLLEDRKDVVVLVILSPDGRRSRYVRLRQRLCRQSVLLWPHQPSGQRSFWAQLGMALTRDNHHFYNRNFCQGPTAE
Outline: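 Human PBMCs from healthy-donor blood (Ficoll) plated at 1×10^7 cells/well, stimulated for 2 h. Nuclear extracts analysed for NF-κB binding by EMSA on native polyacrylamide gels with autoradiography. One representative donor of three.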

PBMC [8] = assay: Induction of MIG secretion in human PBMC; assay type: functional, cell-based; outline: as §1
PBMC [9] = assay: Induction of IL6 secretion in human PBMC; assay type: functional, cell-based; outline: as §1
PBMC [10] = assay: Induction of IFNalpha secretion in human PBMC; assay type: functional, cell-based; outline: as §1
PBMC [11] = assay: Induction of MCP1 secretion in human PBMC; assay type: functional, cell-based; outline: as §1

Measured: Activity

Cc1cn([C@H]2C[C@H](OP(=O)(S)OC[C@H]3O[C@@H](n4ccc(N)nc4=O)C[C@@H]3OP(=O)(S)OC[C@H]3O[C@@H](n4cc(C)c(=O)[nH]c4=O)C[C@@H]3OP(=O)(S)OC[C@H]3O[C@@H](n4cnc5c(=O)[nH]c(N)nc54)C[C@@H]3OP(=O)(S)OC[C@H]3O[C@@H](n4cc(C)c(=O)[nH]c4=O)C[C@@H]3OP(=O)(S)OC[C@H]3O[C@@H](n4ccc(N)nc4=O)C[C@@H]3OP(=O)(S)OC[C@H]3O[C@@H](n4ccc5c(N)ncnc54)C[C@@H]3OP(=O)(S)OC[C@H]3O[C@@H](n4cc(C)c(=O)[nH]c4=O)C[C@@H]3OP(=O)(S)OC[C@H]3O[C@@H](n4cc(C)c(=O)[nH]c4=O)C[C@@H]3OP(=O)(S)OC[C@H]3O[C@@H](n4ccc(N)nc4=O)C[C@@H]3OP(=O)(S)OC[C@H]3O[C@@H](n4cc(C)c(=O)[nH]c4=O)C[C@@H]3OP(=O)(S)OCC(O)COP(=O)(S)O[C@H]3C[C@H](n4cc(C)c(=O)[nH]c4=O)O[C@@H]3COP(=O)(S)O[C@H]3C[C@H](n4ccc(N)nc4=O)O[C@@H]3COP(=O)(S)O[C@H]3C[C@H](n4cc(C)c(=O)[nH]c4=O)O[C@@H]3COP(=O)(S)O[C@H]3C[C@H](n4cc(C)c(=O)[nH]c4=O)O[C@@H]3COP(=O)(S)O[C@H]3C[C@H](n4ccc5c(=O)[nH]c(N)nc54)O[C@@H]3COP(=O)(S)O[C@H]3C[C@H](n4ccc(N)nc4=O)O[C@@H]3COP(=O)(S)O[C@H]3C[C@H](n4cc(C)c(=O)[nH]c4=O)O[C@@H]3COP(=O)(S)O[C@H]3C[C@H](n4cnc5c(=O)[nH]c(N)nc54)O[C@@H]3COP(=O)(S)O[C@H]3C[C@H](n4cc(C)c(=O)[nH]c4=O)O[C@@H]3COP(=O)(S)O[C@H]3C[C@H](n4ccc(N)nc4=O)O[C@@H]3COP(=O)(S)O[C@H]3C[C@H](n4cc(C)c(=O)[nH]c4=O)O[C@@H]3CO)[C@@H](CO)O2)c(=O)[nH]c1=O (stereo partly specified)
active: all assays above
